In ChEMBL document CHEMBL1124413, “Quinazoline antifolate thymidylate synthase inhibitors: nitrogen, oxygen, sulfur, and chlorine substituents in the C2 position” (J Med Chem, 1989):
In brackets after ≈: the same amount, converted by molar mass.

Assays:
[1] = system: L1210; assay: Tested for inhibition of L1210 mouse leukemia cell growth in culture; format: functional, cell-based
Outline: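 L1210 mouse leukemia cells were grown in culture with the test agent. The result was expressed as IC50, the concentration that inhibits cell growth by 50%.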

[2] = Compound was tested for its solubility in 0.20 M aqueous NaH2PO4 initially at pH 7; format: ADME; conditions: 0.20 M aqueous NaH2PO4, pH 7
[3] = Compound was tested for its solubility in 0.01 M aqueous NaH2PO4 initially at pH 7; format: ADME; conditions: 0.01 M aqueous NaH2PO4, pH 7
Outline: (§1)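 Compound was dissolved to saturation in 0.01 M aqueous NaH2PO4 adjusted initially to pH 7. Solubility was reported as mg/mL, and the pH reached by the saturated solution was recorded.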

[4] = pH attained by the compound at saturation after dissolving in 0.01 M aqueous NaH2PO4 initially at pH 7; format: ADME; conditions: buffer; outline: as §1
[5] = pH attained by the compound at saturation after dissolving in 0.20 M aqueous NaH2PO4 initially at pH 7; format: ADME; conditions: buffer
[6] = target: T1, Dihydrofolate reductase (Homo sapiens, UniProt P00374); assay: Effect against dihydrofolate reductase (DHFR)
T1 sequence (P00374 whole entry): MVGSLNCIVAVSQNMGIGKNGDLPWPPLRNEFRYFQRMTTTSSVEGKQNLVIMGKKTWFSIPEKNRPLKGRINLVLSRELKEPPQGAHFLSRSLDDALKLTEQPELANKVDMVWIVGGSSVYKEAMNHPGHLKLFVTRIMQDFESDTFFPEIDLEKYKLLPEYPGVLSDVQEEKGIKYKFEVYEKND

SMILES	IC50 [1]	further results
C=CCN(Cc1ccc2nc(OC)nc(O)c2c1)c1ccc(C(=O)NC(CCC(=O)O)C(=O)O)cc1 (stereo not drawn)	16 µM	
C#CCN(Cc1ccc2nc(NCCN)nc(O)c2c1)c1ccc(C(=O)NC(CCC(=O)O)C(=O)O)cc1 (stereo not drawn)	97 µM	
COc1nc(O)c2cc(CN(CCCO)c3ccc(C(=O)NC(CCC(=O)O)C(=O)O)cc3)ccc2n1 (stereo not drawn)	80 µM	
C#CCN(Cc1ccc2nc(NCC)nc(O)c2c1)c1ccc(C(=O)NC(CCC(=O)O)C(=O)O)cc1 (stereo not drawn)	> 100 µM	
C#CCN(Cc1ccc2nc(OCC)nc(O)c2c1)c1ccc(C(=O)NC(CCC(=O)O)C(=O)O)cc1 (stereo not drawn)	> 100 µM	
C#CCN(Cc1ccc2nc(NCCN(C)C)nc(O)c2c1)c1ccc(C(=O)NC(CCC(=O)O)C(=O)O)cc1 (stereo not drawn)	> 100 µM	
C#CCN(Cc1ccc2nc(OCCOC)nc(O)c2c1)c1ccc(C(=O)NC(CCC(=O)O)C(=O)O)cc1 (stereo not drawn)	100 µM	
C#CCN(Cc1ccc2nc(Cl)nc(O)c2c1)c1ccc(C(=O)NC(CCC(=O)O)C(=O)O)cc1 (stereo not drawn)	67 µM	
C#CCN(Cc1ccc2nc(OC)nc(O)c2c1)c1ccc(C(=O)NC(CCC(=O)O)C(=O)O)cc1 (stereo not drawn)	1.9 µM	solubility [2]: 6600 µg/mL (≈ 13400 µM); solubility [3]: 1200 µg/mL (≈ 2440 µM); pH [4]: 4.93; pH [5]: 5.67
CCN(Cc1ccc2nc(OC)nc(O)c2c1)c1ccc(C(=O)NC(CCC(=O)O)C(=O)O)cc1 (stereo not drawn)	12 µM	
C#CCN(Cc1ccc2nc(N(C)C)nc(O)c2c1)c1ccc(C(=O)NC(CCC(=O)O)C(=O)O)cc1 (stereo not drawn)	> 100 µM	
C#CCN(Cc1ccc2nc(S)nc(O)c2c1)c1ccc(C(=O)NC(CCC(=O)O)C(=O)O)cc1 (stereo not drawn)	60 µM	
COc1nc(O)c2cc(CN(CCO)c3ccc(C(=O)NC(CCC(=O)O)C(=O)O)cc3)ccc2n1 (stereo not drawn)	7.3 µM	
C#CCN(Cc1ccc2nc(OCCO)nc(O)c2c1)c1ccc(C(=O)NC(CCC(=O)O)C(=O)O)cc1 (stereo not drawn)	> 100 µM	
COc1nc(O)c2cc(CN(CCF)c3ccc(C(=O)NC(CCC(=O)O)C(=O)O)cc3)ccc2n1 (stereo not drawn)	17 µM	
C#CCN(Cc1ccc2nc(NCCO)nc(O)c2c1)c1ccc(C(=O)NC(CCC(=O)O)C(=O)O)cc1 (stereo not drawn)	47 µM	
COc1nc(O)c2cc(CN(C)c3ccc(C(=O)NC(CCC(=O)O)C(=O)O)cc3)ccc2n1 (stereo not drawn)	7 µM	
COc1nc(O)c2cc(CNc3ccc(C(=O)NC(CCC(=O)O)C(=O)O)cc3)ccc2n1 (stereo not drawn)	6.4 µM	Ki [6]: ~0.6 µM
C#CCN(Cc1ccc2nc(NCC(=O)O)nc(O)c2c1)c1ccc(C(=O)NC(CCC(=O)O)C(=O)O)cc1 (stereo not drawn)	> 100 µM	
C#CCN(Cc1ccc2nc(SC)nc(O)c2c1)c1ccc(C(=O)NC(CCC(=O)O)C(=O)O)cc1 (stereo not drawn)	13 µM	
C#CCN(Cc1ccc2nc(-n3ccnc3)nc(O)c2c1)c1ccc(C(=O)NC(CCC(=O)O)C(=O)O)cc1 (stereo not drawn)	> 100 µM	
C#CCN(Cc1ccc2nc(NC)nc(O)c2c1)c1ccc(C(=O)NC(CCC(=O)O)C(=O)O)cc1 (stereo not drawn)	24 µM	
C#CCN(Cc1ccc2[nH]c(N)nc(=O)c2c1)c1ccc(C(=O)NC(CCC(=O)O)C(=O)O)cc1 (stereo not drawn)	3.4 µM	solubility [2]: 60 µg/mL (≈ 126 µM); solubility [3]: 50 µg/mL (≈ 105 µM); pH [4]: 5.76; pH [5]: 6.78
C#CCN(Cc1ccc2nc(Oc3ccccc3)nc(O)c2c1)c1ccc(C(=O)NC(CCC(=O)O)C(=O)O)cc1 (stereo not drawn)	> 100 µM	
